# Rows were chosen to be rich in hits. Some 3.5% of all compounds tested hit in one or more screens of this group.
# RGS4 inh: RGS4 inhibitors, primary screen, cell-based, HEK293 M3R inducible RGS4, calcium flux; Regulator of G-protein signaling 4 (Homo sapiens), P49798; Fluo-4 calcium flux; stronger effect = higher value; triggered by carbachol at its EC20; B-score at 10 µM; 0.45% of 310,000 active;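 active means B-score, a plate-corrected calcium signal, over three deviations above library mean, with baseline fluorescence within five deviations of library mean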;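 further: RGS4 expression induced by doxycycline in cells with stable M3 receptor; B-score is computed from the integrated fluorescence ratio over baseline after carbachol; higher B-score means a larger calcium signal and so more RGS4 inhibition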
# Target sequence (P49798 whole entry, looked up): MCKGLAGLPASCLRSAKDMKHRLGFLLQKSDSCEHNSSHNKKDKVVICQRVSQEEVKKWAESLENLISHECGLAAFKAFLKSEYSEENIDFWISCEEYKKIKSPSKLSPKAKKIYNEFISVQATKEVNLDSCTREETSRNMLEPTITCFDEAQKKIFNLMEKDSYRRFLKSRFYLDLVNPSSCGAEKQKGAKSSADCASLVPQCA
# RGS4 act: RGS4 potentiators or activators, primary screen, cell-based, HEK293 M3R inducible RGS4, calcium flux | B-score at 10 µM | 0.92% of 310,000 active | carbachol calcium flux Fluo4; stronger effect = lower value;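 active means B-score of the integrated calcium signal more than 4 SD below the library mean, with starting fluorescence not abnormally high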;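 further: negative B-score means reduced calcium response which marks RGS4 activation or potentiation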
#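 Material: Inducible-RGS4 HEK293 cells carrying M3 receptor; also added: carbachol at ECmax as muscarinic agonist stimulus; incubation: compound preincubation 20 min at room temperature before agonist; signal: Fluo4-AM (2 µM) calcium-flux fluorescence, kinetic read; measure: integrated calcium ratio converted to B score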
# MrgX1 ag: agonists of human MrgX1 receptor, primary screen, HEK293 cells, Fluo-4 calcium flux | 0.44% of 310,000 active | B-score at 10 µM | Mas-related G-protein coupled receptor member X1 (Homo sapiens), Q96LB2 | Fluo-4 calcium fluorescence, agonist mode; stronger effect = higher value;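 active means calcium response B-score plate-corrected fluorescence ratio at least 3 library SD, with starting fluorescence B-score inside 5 SD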
# Target sequence (Q96LB2 whole entry, looked up): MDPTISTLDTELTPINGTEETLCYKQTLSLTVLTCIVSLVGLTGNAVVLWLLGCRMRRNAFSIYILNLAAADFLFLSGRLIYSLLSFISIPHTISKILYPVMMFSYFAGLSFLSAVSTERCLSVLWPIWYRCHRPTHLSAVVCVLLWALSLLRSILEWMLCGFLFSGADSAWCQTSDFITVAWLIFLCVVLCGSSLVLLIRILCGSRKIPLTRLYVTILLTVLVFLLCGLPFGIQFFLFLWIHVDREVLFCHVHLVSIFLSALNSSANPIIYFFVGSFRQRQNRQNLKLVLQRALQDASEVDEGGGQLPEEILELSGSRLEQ
#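 Material: HEK293 cells stably expressing human MrgX1 receptor | Quantity: 15,000 cells per well | Times: Cells plated overnight, dye loaded 0.5 h 37 °C, 0.5 h room temperature | Measured by: Kinetic Fluo-4 NW fluorescence of intracellular calcium | Control set: Positive and negative controls per plate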
# MrgX1 antagonist: antagonists of human MrgX1 receptor, primary screen, HEK293 cells, Fluo-4 calcium flux. B-score at 10 µM. BAM8-22 antagonism; stronger effect = lower value. Mas-related G-protein coupled receptor member X1 (Homo sapiens), Q96LB2. 1.3% of 310,000 active;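 active means calcium-response B-score plate-corrected more than 3 library SD below zero, starting fluorescence within 5 deviations, no agonist response on first addition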;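 further: peak minus trough fluorescence over baseline after final BAM8-22 challenge near maximal dose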
# MrgX1 allo act: positive allosteric modulators of MrgX1, primary screen, HEK293 cells, Fluo-4 calcium flux | AID 588675, 2011 | 0.63% of 310,000 active | Mas-related G-protein coupled receptor member X1 (Homo sapiens), Q96LB2 | B-score at 10 µM | FDSS; stronger effect = higher value;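 active means plate-corrected calcium response at least 3 library SD above typical, normal starting fluorescence, not activating the receptor alone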;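 further: compound read alongside a low EC10 to EC30 dose of BAM8-22 agonist; peak minus trough fluorescence over baseline measured at the second addition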
# MrgX1 allo conf: MrgX1 positive allosteric modulators, duplicate retest, confirmation, HEK293 cells, Fluo-4 calcium flux; Fluo-4 calcium fluorescence, FDSS; 13% of 1,200 active; shares compounds with MrgX1 allo act; AID 602413, 2012; activation (ratio percentage), % at 10 µM;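 active means ratio at least 3 SD above the weak peptide control, stable starting fluorescence, no direct agonism earlier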;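 further: compound followed by low BAM8-22 agonist challenge near EC20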
# HEK293 Ca flux: nonspecific calcium signal in parental HEK293, confirmation, counter-screen for MrgX1 antagonist project, parental HEK293 cells, Fluo-4 calcium flux. 2% of 4,000 active. Fluo-4 calcium fluorescence, FDSS. fluorescence ratio F(max-min)/F0 at 10 µM. AID 624111, 2012. shares compounds with MrgX1 antagonist;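 active means duplicate-averaged calcium fluorescence ratio at least three times the standard deviation of buffer wells, a nonspecific response in parental cells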
# HEK293 Ca counter: calcium response in parental HEK293 cells, primary screen, counter-screen for MrgX1 allosteric activator project, cell-based, Fluo-4 calcium flux, duplicate; 0.4% of 4,000 active; shares compounds with MrgX1 antagonist; fluorescence ratio F(max-min)/F0 at 10 µM; Fluo-4 fluorescence ratio; stronger effect = higher value;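 active means calcium fluorescence ratio, averaged over duplicates, at least 3 SD of the buffer-well ratio, meaning a nonspecific response in receptor-free cells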;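 further: untransfected parental HEK293 lacking MrgX1 used as counterscreen for MrgX1 allosteric activators; fluorescence change taken during the second addition on a kinetic imager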
# HEK293 Ca cntr2: calcium response in parental HEK293 cells, primary screen, counter-screen for MrgX1 agonist project, cell-based, Fluo-4 calcium flux, duplicate, agonist mode. 8.7% of 4,000 active. Fluo-4 calcium fluorescence (FDSS); stronger effect = higher value. fluorescence ratio F(max-min)/F0 at 10 µM. shares compounds with MrgX1 antagonist;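 active means calcium fluorescence ratio at least three times the spread of buffer wells, meaning a non-specific response in parental cells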
# An asterisk follows results filed as active; i = inactive; . = no result shown.
SMILES,RGS4 inh,RGS4 act,MrgX1 ag,MrgX1 antagonist,MrgX1 allo act,MrgX1 allo conf,HEK293 Ca flux,HEK293 Ca counter,HEK293 Ca cntr2
CCc1nc(N2CCN(S(C)(=O)=O)CC2)c2c3c(sc2n1)CCCC3,i,i,i,i,7.3*,i,i,i,i
Cc1ccc(S(=O)(=O)NCCCCCC(=O)Nc2c(C)n(C)n(-c3ccccc3)c2=O)cc1,i,i,i,i,i,.,.,.,.
COc1cc(/C=C2\SC(=S)N(NS(=O)(=O)c3ccccc3)C2=O)cc(OC)c1OC,i,i,i,i,i,.,.,.,.
CC(=O)NCc1ccc(S(=O)(=O)NC(C)CCc2ccccc2)cc1 (stereo unspecified),i,i,i,i,i,.,.,.,.
O=C(OC1CCCCC1=O)c1cc(Cl)ccc1[N+](=O)[O-] (stereo unspecified),i,i,i,i,i,.,.,.,.
O=C(Nc1ccccc1C(=O)O)c1cccc(NC(=O)c2ccc(Br)o2)c1,i,i,i,i,17*,i,i,i,i
CC(C)OCCCNC(=O)c1cccc(NC(=O)c2ccccc2)c1,i,i,i,i,i,.,.,.,.
CC1=C(C)CC(C(=O)NCc2cccc(Cl)c2)C(C(=O)O)C1 (stereo unspecified),i,i,i,i,i,.,.,.,.
CC(=O)N/N=C/c1ccc(OCCOc2ccc(Br)cc2)cc1,i,i,i,i,i,.,.,.,.
O=S(=O)(c1ccccc1)c1cnc(-c2ccccc2)nc1N1CCCC1,i,i,i,i,i,.,.,.,.
O=C(Cc1ccc2c(c1)CCCC2)Nc1ccccc1Br,i,i,i,i,7.3*,i,i,i,i
CCc1cc(=O)oc2cc(C)cc(O)c12,i,i,i,i,i,.,.,.,.
O=C(COc1ccc2c(c1)OCO2)NC12CC3CC(CC(C3)C1)C2,i,i,i,i,11*,i,i,i,i
COc1ccc2c(C)cc(SCC(=O)N(C)C3CCS(=O)(=O)C3)nc2c1 (stereo unspecified),i,i,i,i,10*,i,i,i,i
C=CCN=C1S/C(=C/c2cccc([N+](=O)[O-])c2)C(=O)N1CC=C,i,i,i,i,i,.,.,.,.
O=C1CCc2ccccc2N1,i,i,i,i,i,.,.,.,.
CCNC(=S)NNC(=O)C(c1ccccc1)c1ccccc1,i,i,i,i,i,.,.,.,.
COc1ccc(-c2oc3ccccc3c2C(=O)Oc2ccccc2)cc1,i,i,i,i,8.7*,i,i,i,68*
CNc1nc(Sc2cccc(C(F)(F)F)c2)cc(C(F)(F)F)n1,i,i,i,i,10*,i,i,i,i
O=C(Nc1ccc(F)cc1F)N1CCN(CCc2ccccc2)CC1,i,i,i,i,i,.,.,.,.
CCOC(=O)c1c(-c2ccccc2)oc2ccc(OC(C)C(=O)O)cc12 (stereo unspecified),i,i,i,i,7.7*,i,i,i,i
O=C(/C=C/c1ccc(O)cc1)c1ccccc1,i,i,i,i,i,.,.,.,.
COc1ccc(OCC(=O)Nc2ccc3c(c2)nc(CCNC(C)=O)n3C)cc1,i,i,i,i,i,.,.,.,.
COc1ccc(N2CCOCC2)c(NC(=O)COc2cccc(C)c2)c1,i,i,i,i,i,.,.,.,.
O=S(=O)(Nc1nc2ccccc2s1)c1ccc(Br)s1,i,i,i,i,7.2*,i,i,i,i
SMILES,RGS4 inh,RGS4 act,MrgX1 ag,MrgX1 antagonist,MrgX1 allo act,MrgX1 allo conf,HEK293 Ca flux,HEK293 Ca counter,HEK293 Ca cntr2
O=C(Cn1cc2c(n1)CCCC2)Nc1ccccc1Cl,i,i,i,i,13*,i,i,i,86*
CN(Cc1ccccc1)C(=O)c1nc2ccccn2c1CN1CCC(N2CCOCC2)CC1,i,i,i,i,i,.,.,.,.
C=CCc1c(C)nc(SC)nc1Nc1ccc(C(C)=O)cc1,i,i,i,i,7*,i,i,i,i
CCc1nc2ccc(C(=O)N3CCN(c4ccccc4)CC3)cc2nc1CC,i,i,i,i,i,.,.,.,.
COc1cc2[nH]c3c(=O)n4c(nc3c2cc1OC)SCCC4,i,i,i,i,i,.,.,.,.
CNC(=O)CC1C(=O)N(c2ccc(Cl)cc2)C(=S)N1CCc1ccc(OC)c(OC)c1 (stereo unspecified),i,i,i,i,10*,i,i,i,i
CCN1CCCC1CNC(=O)C(=O)NC(C)c1ccccc1 (stereo unspecified),i,i,i,i,i,.,.,.,.
CCOC(=O)CSCc1csc(CC(=O)Nc2ccccc2C)n1,i,i,i,i,i,.,.,.,.
CCCSc1nnc(N2C(=O)CC(c3ccsc3)C3=C2CCCC3=O)s1 (stereo unspecified),i,i,i,i,8.8*,i,i,i,i
O=C(CSc1nnc(-c2ccc(OC(F)F)cc2)o1)NCc1cccs1,i,i,i,i,7.5*,i,i,i,i
CCOC(=O)C1CCCN(C(=O)c2sc3nc(-c4ccc(F)cc4)cn3c2C)C1 (stereo unspecified),i,i,i,i,7.3*,14%*,i,i,i
c1ccc(-c2csc(-c3cccnc3)n2)cc1,i,i,i,i,14*,i,i,i,i
CCc1cc(C(=O)Nc2cc(S(=O)(=O)N(C)C)ccc2C)sc1C,i,i,i,i,8.4*,i,i,i,i
CCOC(=O)C1CCN(CC(=O)Nc2ccc(S(=O)(=O)N3CCC(C)CC3)cc2)CC1,i,i,i,i,i,.,.,.,.
c1ccc2c(c1)OCC(c1csc3ncnc(N4CCCCC4)c13)O2 (stereo unspecified),i,i,i,i,i,.,.,.,.

# From PubChem BioAssay
